Active and inactive are the calls of the source. The rule behind the calls is not given here.
Key:
Type in all cases: functional, organism-based
Biomphalaria alexandrina [1] = test: Molluscicidal activity against Biomphalaria alexandrina at 1 ppm after 24 hrs
Procedure, shortened: (§1)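 Field-collected snails (about 7 mm shell diameter) held in the lab 10 days before testing and fed lettuce daily. Compound dissolved with two drops Tween 20 plus 2 mL DMSO, then suspended in untreated raw Nile/canal water in aerated glass jars. Three concentrations between 1 and 10 ppm; ten snails per jar, 24 h at 25 °C. Triplicate runs; mean killed snails recorded. Controls received water with Tween 20/DMSO only.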

Biomphalaria alexandrina [2] = test: Molluscicidal activity against Biomphalaria alexandrina at 5 ppm after 24 hrs; procedure, shortened: as §1
Biomphalaria alexandrina [3] = test: Molluscicidal activity against Biomphalaria alexandrina at 10 ppm after 24 hrs; procedure, shortened: as §1

SMILES	Activity (Biomphalaria alexandrina [1])	Activity (Biomphalaria alexandrina [2])	Activity (Biomphalaria alexandrina [3])
O=C(/C(Br)=C/c1cn(-c2ccccc2)nc1-c1cc2ccccc2o1)c1cc2ccccc2o1	inactive	inactive	inactive
N#Cc1c(-c2cn(-c3ccccc3)nc2-c2cc3ccccc3o2)cc(-c2cc3ccccc3o2)nc1N	inactive	Active	Active
S=C1N=C(c2cn(-c3ccccc3)nc2-c2cc3ccccc3o2)CC(c2cc3ccccc3o2)N1 (stereo unspecified)	inactive	inactive	inactive
O=C(Nc1ccc([N+](=O)[O-])cc1Cl)c1cc(Cl)ccc1O	Active	Active	Active
C(=C1/Sc2nncn2N=C1c1cc2ccccc2o1)/c1cn(-c2ccccc2)nc1-c1cc2ccccc2o1	inactive	Active	Active
O=C(c1cc2ccccc2o1)C(Br)C(Br)c1cn(-c2ccccc2)nc1-c1cc2ccccc2o1 (stereo unspecified)	inactive	inactive	inactive
c1ccc(-n2cc(C3CC(c4cc5ccccc5o4)=NN3)c(-c3cc4ccccc4o3)n2)cc1 (stereo unspecified)	inactive	Active	Active
NC(=S)N1N=C(c2cc3ccccc3o2)CC1c1cn(-c2ccccc2)nc1-c1cc2ccccc2o1 (stereo unspecified)	inactive	inactive	inactive
c1ccc(-n2cc(C3CC(c4cc5ccccc5o4)=NO3)c(-c3cc4ccccc4o3)n2)cc1 (stereo unspecified)	inactive	inactive	inactive
Cc1cn2c(nc1=O)S/C(=C\c1cn(-c3ccccc3)nc1-c1cc3ccccc3o1)C(c1cc3ccccc3o1)=N2	inactive	inactive	inactive
C(=C1/Sc2ccccc2N=C1c1cc2ccccc2o1)/c1cn(-c2ccccc2)nc1-c1cc2ccccc2o1	inactive	inactive	inactive
O=C(/C=C/c1cn(-c2ccccc2)nc1-c1cc2ccccc2o1)c1cc2ccccc2o1	inactive	Active	Active
